# Measurements collected from several papers.
# Compare with care: the assays were run in different laboratories.
# Organism: Escherichia coli
Compound,read-out,technique,strain,measurement,value
C[n+]1c(/C=C/c2ccc(O)cc2)cc(/C=C2\Sc3ccccc3N2CCCN2CCCC2)c2ccccc21.[I-],microbial growth,broth dilution,ATCCBAA2469,MIC,16 µg/mL
CCCCCCCCCCCC(=O)OC[C@H]1O[C@@H](n2cc(C)c(=O)[nH]c2=O)C[C@@H]1O,microbial killing,broth dilution,,MBC,16 µg/mL
COC(=O)c1cc(-c2cccc(NC(=S)Nc3ccc(C)cc3)c2)on1,microbial growth,broth dilution,ATCC25922,MIC,> 64 µg/mL
Oc1cccc2cccnc12,microbial growth,broth dilution,ATCC25922,IC50,49.5 µg/mL
COC(=O)c1cc(-c2cccc(NC(=O)Nc3cc(Cl)ccc3Cl)c2)on1,microbial growth,broth dilution,ATCC25922,MIC,> 64 µg/mL
CC(C)CCCCCCCCCCCCc1cc(O)cc(O)c1,microbial growth,,,IC50,78.1 µM
COC(=O)c1cc(-c2ccc(NC(=O)Nc3ccc(Cl)c(Cl)c3)cc2)on1,microbial growth,broth dilution,ATCC25922,MIC,> 64 µg/mL
O=C(Sc1cccccc1=O)c1ccccc1,microbial growth,broth dilution,ATCC35218,MIC80,19.8 µM
O=C(O)c1cn(C2CC2)c2cc(N3CCNCC3)c(F)cc2c1=O,microbial killing,,,MBC,0.019 µg/mL
CC(C)CCCCCCCCCCCCCCCc1cc(O)cc(O)c1,microbial growth,,,IC50,70.2 µM
O=C(N[C@H](CO)[C@H](O)c1ccc([N+](=O)[O-])cc1)C(Cl)Cl,microbial growth,,,MIC90,15.6 µg/mL
COC(=O)c1cc(-c2cccc(NC(=O)Nc3ccc(F)cc3F)c2)on1,microbial growth,broth dilution,ATCC25922,MIC,> 64 µg/mL
CC(C)CCCCCCCCCCCCCCc1cc(O)cc(O)c1,microbial growth,,,IC50,47.3 µM
